In the library only some 4% were active in any assay of this set; here they are far more common.
OX1R antag-1 = antagonists of human orexin 1 receptor (OX1R) | Orexin/Hypocretin receptor type 1 (Homo sapiens), O43613 | OX1R-expressing cells, FRET antagonist read-out | inhibition, % at 6.6 µM | actives 1.8% (n = 330,000); in the data active = inhibition mostly above about 38%, no sharp cut-off; inactive = mostly below about 40%
TAAR1 ag = human TAAR1 agonists, primary screen, Fluo-8 calcium fluorescence, CHO RD-HGA16 cells | activation, % at 3 µM | vehicle wells 0%, saturating PEA agonist 100% | actives 0.99% (n = 360,000);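 active = activation above the mean activation of all test compounds in the run plus 3 SD, cut at about 38% in these data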
Target sequence (Q96RJ0 whole entry, looked up): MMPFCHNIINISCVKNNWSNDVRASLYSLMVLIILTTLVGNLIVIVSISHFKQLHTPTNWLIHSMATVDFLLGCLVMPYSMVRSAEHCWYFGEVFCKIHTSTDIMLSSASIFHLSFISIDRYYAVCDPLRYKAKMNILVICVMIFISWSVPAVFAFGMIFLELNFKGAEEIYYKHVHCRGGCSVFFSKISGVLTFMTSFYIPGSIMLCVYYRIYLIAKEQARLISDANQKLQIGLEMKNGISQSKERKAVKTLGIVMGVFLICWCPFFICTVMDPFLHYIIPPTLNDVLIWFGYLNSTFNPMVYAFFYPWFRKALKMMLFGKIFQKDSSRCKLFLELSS
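Test system: RD-HGA16 (CHO) cells co-expressing Gα16 and hTAAR1 / Benchmarks: DMSO vehicle as 0%, PEA at EC100 as 100% / Repeats: no replicates (n 1) / Measure: % activation from peak over basal fluorescence ratio, DMSO-to-PEA scaled / Timing: 17-24 h plating, Fluo-8 75 min 37 °C, 30 min RT / Technique: kinetic Fluo-8 calcium fluorescence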
CHO parental Ca = ATP-evoked calcium signal inhibitors, parental CHO, primary screen, counter-screen for OX1R antagonist project, cell-based, fluorescence, Fluo-8 calcium dye; parental CHO-K1, ATP-induced calcium, Fluo-8 fluorescence; inhibition, % at 5.6 µM; actives 0.63% (n = 330,000);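 active = inhibition above that plate's mean sample inhibition plus 3 SD, cut at about 26% in these data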
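Test system: untransfected parental CHO cell line. Compound: one dose, 5.6 µM nominal. Detection: intracellular calcium via Fluo-8 no-wash fluorescent dye. Measure: % inhibition. Benchmarks: ATP-challenged DMSO wells low, unchallenged DMSO wells high.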
TAAR1 antagonist = human TAAR1 antagonists, primary screen, Fluo-8 calcium fluorescence, CHO RD-HGA16 cells | Trace amine-associated receptor 1 (Homo sapiens), Q96RJ0 | actives 1.5% (n = 360,000) | antagonist | inhibition, % at 3 µM;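 active = inhibition above a per-plate cutoff, the mean inhibition of test compounds on that plate plus 3 SD, cut at about 49% in these data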
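Test system – hTAAR1-expressing CHO RD-HGA16 cells, Gα16-coupled · Also added – β-PEA at EC80 concentration, post-compound challenge · Compound – 3 µM, single point · Incubation – dye loading 75 min at 37 °C, then 30 min room temperature · Measured by – Fluo-8 intracellular calcium dye fluorescence, real-time kinetic reads · Benchmarks – vehicle and agonist controls · Replicates – singlicate, one well per test compound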
OX1R antag-2 = OX1R (HCRTR1) antagonists, primary screen, fluorescence, CHO/OX1R cells, Fluo-8 calcium, orexin A; actives 0.43% (n = 330,000); AID 434989, 2010; inhibition, % at 5 µM; Orexin/Hypocretin receptor type 1 (Homo sapiens), O43613; Fluo-8 calcium fluorescence;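 active = inhibition above its plate's threshold, mean inhibition of all tested compounds on the plate plus 3 SD, cut at about 37% in these data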
TAAR1 nonsel count = nonselective antagonists in TAAR1 counter-screen cells, counter-screen for hTAAR1 antagonist project, cell-based, fluorescence, calcium; shares compounds with TAAR1 antagonist; counterscreen cell line, antagonist mode; inhibition, % at 3 µM; actives 77% (n = 2,400); in the data active = inhibition above about 22%;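 also: CHO-Ga16 host cells stimulated with ATP at an EC80 level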
TAAR1 antag conf = human TAAR1 antagonists, retest of hits, confirmation, cell-based, fluorescence; shares compounds with TAAR1 antagonist; TAAR1-expressing cells, fluorescence antagonist read-out; inhibition, % at 3 µM; actives 40% (n = 2,400); in the data active = inhibition above about 49%;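 also: CHO-Ga16 host cells challenged with agonist PEA near its EC80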
Ga16 ag counter = calcium activation in Ga16-expressing cells, counter-screen for TAAR1 antagonist project, cell-based, fluorescence. activation, % at 3 µM. agonist counterscreen. shares compounds with TAAR1 antagonist. actives 18% (n = 2,400). AID 651953, 2012; in the data active = activation above about 12%
TAAR1 ag counter = TAAR1 activation by candidate antagonists – cell-based, fluorescence, counter-screen for TAAR1 antagonist project | activation, % at 3 µM | AID 651955, 2012 | hTAAR1 cell line, agonist mode | actives 2% (n = 2,400) | shares compounds with TAAR1 antagonist; in the data active = activation above about 37%;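 also: CHO cells stably expressing TAAR1 with calcium dye readout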
Numbers stand for hits; i = inactive; nt = no result shown.

SMILES	OX1R antag-1	TAAR1 ag	CHO parental Ca	TAAR1 antagonist	OX1R antag-2	TAAR1 nonsel count	TAAR1 antag conf	Ga16 ag counter	TAAR1 ag counter
COC(=O)c1c(C)oc2ccc(N(C(=O)c3ccncc3)S(=O)(=O)c3ccccc3)cc12	i	i	i	i	i	nt	nt	nt	nt
CC(C)C(NS(=O)(=O)c1cccc2nsnc12)C(=O)NCc1ccco1 (stereo not given)	i	i	i	i	i	nt	nt	nt	nt
O=C(NNC(=S)NC(=O)c1cccc([N+](=O)[O-])c1)c1ccc(O)cc1	i	i	i	i	i	nt	nt	nt	nt
CC(=O)N1CCOc2cc(S(=O)(=O)N3CCN(c4ccccc4)CC3)c(Cl)cc21	i	i	i	i	i	nt	nt	nt	nt
O=[N+]([O-])c1ccc(-c2nn(-c3ccccc3)cc2/C=N/n2c(-c3ccncc3)n[nH]c2=S)cc1	i	i	i	i	i	nt	nt	nt	nt
NC(=O)c1nsc(C(=O)N(c2ccccc2)C(C(=O)NC2CCCCC2)c2ccc(O)cc2)c1N (stereo not given)	i	i	i	64	i	25	i	i	i
CCOC(=O)C1(CCc2ccccc2)CCN(C(=O)C2CCOCC2)CC1	i	i	i	i	i	nt	nt	nt	nt
Cc1ccc(S(=O)(=O)N2CCCC(C(=O)NCCC(C)C)C2)cc1 (stereo not given)	i	i	i	i	i	nt	nt	nt	nt
Cc1ccccc1Cn1nc(C)c(NC(=O)/C=C/c2cnn(C)c2C)c1C	i	i	i	i	i	nt	nt	nt	nt
O=S(=O)(Nc1ccc2c(c1)OCO2)c1ccc(F)c(F)c1	i	i	i	i	i	nt	nt	nt	nt
COc1ccc(N(CC(=O)Nc2cccc(C(C)=O)c2)S(=O)(=O)c2ccc(NC(C)=O)cc2)cc1	nt	i	nt	61	nt	35	55	i	i
CNC(=S)N/N=C/c1cc(C)n(-c2ccc(Cl)c(Cl)c2)c1C	i	i	i	70	i	28	62	30	59
O=C(Nc1ccc(-c2csc(Nc3ccccc3)n2)cc1)c1ccccc1	i	i	i	74	i	26	53	i	i
O=C(O)C1CCCCC1C(=O)NCCc1ccncc1 (stereo not given)	i	i	i	i	i	nt	nt	nt	nt
Cc1ccc(CN2C(=O)N/C(=C\c3ccc(N4CCOCC4)cc3)C2=O)cc1	i	i	i	i	i	nt	nt	nt	nt
COc1ccc2c(c1)C(SCC(=O)NCCc1ccc(Cl)cc1)CC(C)(C)O2 (stereo not given)	i	i	i	62.1	i	i	i	i	i
O=C(O)Cn1c(SCCOc2ccccc2F)nc2ccccc21	i	i	i	i	i	nt	nt	nt	nt
COc1cccc(NC(=O)CCSc2ccc3ccccc3n2)c1	i	i	i	76.4	i	i	i	i	i
Oc1ccc(-c2nc3ccccn3c2NCc2ccc3c(c2)OCO3)cc1	i	i	i	55	i	30	53	i	i
CCOC(=O)c1cccc(S(=O)(=O)N(CCO)Cc2cc3cc(OC)ccc3[nH]c2=O)c1	i	nt	i	nt	i	nt	nt	nt	nt
COCCN=c1scc(-c2ccco2)n1/N=C/c1ccc(O)c(O)c1O	i	i	i	i	i	nt	nt	nt	nt
C/C(=N\Nc1cc(C)nc(-c2ccccc2O)n1)c1ccccc1O	i	i	i	59	i	30	i	i	i
O=C(CCS(=O)(=O)c1ccc(Cl)cc1)NCCN1C(=O)S/C(=C\c2ccccc2F)C1=O	i	i	i	70.7	i	38.4	i	i	i
N#Cc1nc(COc2ccc(Cl)cc2)oc1NCc1ccc2c(c1)OCO2	i	i	i	50	i	22	i	i	i
O=C(C1=C(O)C(=O)N(Cc2cccnc2)C1c1cccc(Oc2ccccc2)c1)c1ccco1 (stereo not given)	i	i	i	i	i	nt	nt	nt	nt
SMILES	OX1R antag-1	TAAR1 ag	CHO parental Ca	TAAR1 antagonist	OX1R antag-2	TAAR1 nonsel count	TAAR1 antag conf	Ga16 ag counter	TAAR1 ag counter
COc1cc(/C=C/c2nc(-c3ccccc3O)n[nH]2)cc(OC)c1OC	i	i	i	72	i	22	51	i	i
CCc1nc(NCCO)c(C#N)c2c1CSC(C)(C)C2	i	i	i	59	i	31	51	i	i
O=C(O)c1ccc(N2CCCCCC2)c(N2C(=O)c3ccccc3C2=O)c1	i	i	i	i	i	nt	nt	nt	nt
O=C(NCCN1C(=O)S/C(=C\c2ccc(F)cc2)C1=O)c1cccc(S(=O)(=O)N2CCOCC2)c1	i	i	i	70	i	43	60	15	i
CC(=O)c1ccc(NC(=O)C2CC2c2ccccc2)cc1 (stereo not given)	i	i	i	i	i	nt	nt	nt	nt
Cn1nc(C(=O)Nc2ccc(S(=O)(=O)N3CCCCC3)cc2)c2ccccc2c1=O	i	i	i	96.0	i	i	i	i	i
COc1ccccc1C(=O)Nc1ccc(-c2nnn(CC(=O)NCc3ccco3)n2)cc1	i	i	i	i	i	nt	nt	nt	nt
N#CC(C#N)=C1C=CC=CN1/C(=C\c1ccccc1Cl)C(=O)c1ccccc1	i	i	i	56	i	49	59	i	i
CCOc1ccc(/C=C2\SC(=O)N(CCNC(=O)C3COc4ccccc4O3)C2=O)cc1OC (stereo not given)	i	i	i	78	i	35	i	i	i
O=C1C(=Cc2cccs2)C(=O)c2ccccc21	i	i	i	104	i	i	i	i	i
O=C(CN1C(=O)C2CC=CCC2C1=O)Nc1nc(-c2ccc(F)c(F)c2)cs1 (stereo not given)	i	i	i	73	i	31	55	14	i
Cc1c(NC(=O)c2ccc(Br)s2)c(=O)n(-c2ccccc2)n1C	i	i	i	i	i	nt	nt	nt	nt
COc1cccc(N2CCN(C(=O)CCCCCNc3nc(=S)[nH]c4ccccc34)CC2)c1	i	i	i	59	i	i	i	i	i
